Measured values published in ChEMBL document CHEMBL1671663, “In vivo characterization of the peptide deformylase inhibitor LBM415 in murine infection models” (Antimicrob Agents Chemother, 2009).
Converted amounts (≈) assume the structure as drawn. The source made the active and inactive calls. The rule behind the calls is not given here.

Key:
Staphylococcus aureus [1] = assay: Antimicrobial activity against methicillin susceptible Staphylococcus aureus ATCC 13709 infected in po dosed NMRI mouse treated 1 and 5 hrs post infection; assay type: functional; settings: ATCC 13709, po
Outline: (§1)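 Intraperitoneal infection (0.3 ml/mouse, 10 to 100 times minimal lethal dose) with inoculum in 0.86% NaCl; ATCC 49951 grown overnight in Mueller-Hinton broth (1.7 × 10^7 to 2.2 × 10^7 CFU/mouse), ATCC 13709 in tryptic soy broth (7.3 × 10^7 to 2 × 10^8 CFU/mouse). Groups of 5 to 6 mice, typically three doses, treated 1 and 5 h postinfection; vehicle controls. ED50 by probit analysis of day-8 survival.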

Staphylococcus aureus [2] = assay: Antimicrobial activity against methicillin-resistant Staphylococcus aureus NB01021 by broth microdilution method; assay type: functional
Outline: (§2)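 MICs determined by broth microdilution following CLSI guidelines. Inocula came from overnight Mueller-Hinton broth (ATCC 49951, NB01021) or overnight Trypticase soy agar culture (ATCC 6301). ATCC 6303 and ATCC 700677 came from a 5-h log culture in Todd-Hewitt broth–30% horse serum.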

Streptococcus pneumoniae [3] = assay: Antimicrobial activity against Streptococcus pneumoniae ATCC 6301 infected in po dosed NMRI mouse administered thrice daily for 4 days; settings: ATCC 6301, po, 96 h
Streptococcus pneumoniae [4] = assay: Antimicrobial activity against multiple drug-resistant Streptococcus pneumoniae ATCC 700677 by broth microdilution method; assay type: functional; outline: as §2
Staphylococcus aureus [5] = assay: Antimicrobial activity against methicillin-susceptible Staphylococcus aureus ATCC 49951 by broth microdilution method; assay type: functional; outline: as §2
Staphylococcus aureus [6] = assay: Antimicrobial activity against methicillin susceptible Staphylococcus aureus ATCC 49951 infected in sc dosed NMRI mouse treated 1 and 5 hrs post infection; assay type: functional; settings: ATCC 49951, sc; outline: as §1
Staphylococcus aureus [7] = assay: Antimicrobial activity against methicillin-resistant Staphylococcus aureus NB01021 infected in po dosed BALB/c mouse administered 0, 4, 23 hrs post infection; assay type: functional
Outline: (§3)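 Female BALB/c mice (19–23 g) infected intraperitoneally with MRSA NB01021 in 5% hog gastric mucin, 2.1 × 10^7 to 2.8 × 10^7 CFU/mouse (0.3 ml), 10–100× minimal lethal dose. Three dose levels, groups of 5–6; vehicle controls. Treatment 0, 4 and 23 h post-infection. Observed 8 days; ED50 with 95% CI by probit analysis of day-8 survival.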

Staphylococcus aureus [8] = assay: Antimicrobial activity against methicillin-susceptible Staphylococcus aureus ATCC 13709 by broth microdilution method; assay type: functional
Outline: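 MIC by broth microdilution following CLSI guidelines.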

Staphylococcus aureus [9] = assay: Antimicrobial activity against methicillin susceptible Staphylococcus aureus ATCC 49951 infected in po dosed NMRI mouse treated 1 and 5 hrs post infection; assay type: functional; settings: ATCC 49951, po; outline: as §1
Staphylococcus aureus [10] = assay: Antimicrobial activity against methicillin-resistant Staphylococcus aureus NB01021 infected in sc dosed BALB/c mouse administered 0, 4, 23 hrs post infection; assay type: functional; outline: as §3
Staphylococcus aureus [11] = assay: Antimicrobial activity against methicillin susceptible Staphylococcus aureus ATCC 13709 infected in sc dosed NMRI mouse treated 1 and 5 hrs post infection; assay type: functional; settings: ATCC 13709, sc
Outline: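 Systemic infection: ATCC 13709 grown overnight in tryptic soy broth and suspended in 0.86% NaCl. Given intraperitoneally at 7.3 × 10^7 to 2 × 10^8 CFU/mouse, 10–100× the minimal lethal dose, 0.3 ml/mouse. Groups of 5–6 mice, typically three dose levels; controls got vehicle. Dosed 1 and 5 h post-infection. Survival followed 8 days; ED50 (protection of 50%) with 95% CI by probit analysis of day-8 survival.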

Streptococcus pneumoniae [12] = assay: Antimicrobial activity against Streptococcus pneumoniae ATCC 6303 by broth microdilution method; assay type: functional; outline: as §2
Streptococcus pneumoniae [13] = assay: Antimicrobial activity against Streptococcus pneumoniae ATCC 6301 by broth microdilution method; assay type: functional; outline: as §2
Staphylococcus aureus [14] = assay: Antimicrobial activity against multiple drug resistant Staphylococcus aureus NB01021 infected in immunocompetent NMRI mouse soft tissue infection model assessed as reduction in thigh bacterial load at 50 mg/kg, po administered thrice a day for 2 days; assay type: functional
Outline: (§4)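 Thigh infection: 50 µl of freshly prepared NB01021 suspension (3.8 × 10^6 CFU/thigh) injected intramuscularly into the left hind thigh of female NMRI mice (20–23 g). Oral doses at 0, 4, 8, 24, 28, 32 h; vehicle controls. Thighs excised 18 h after last dose, homogenized in saline and plated on blood agar (detection limit 100 CFU/thigh). Medians compared to controls by Mann-Whitney rank sum test.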

Streptococcus pneumoniae [15] = assay: Antimicrobial activity against Streptococcus pneumoniae ATCC 6303 infected in BALB/c mouse pneumonia model assessed as reduction in lung bacterial load at 40 mg/kg, po administered twice daily 3 days starting 16 hrs post infection; assay type: functional
Outline: (§5)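 Anesthetized (ketamine/xylazine) female BALB/c mice (19 to 22 g) inoculated intranasally with 50 µl log-phase culture (1.4 × 10^5 CFU/mouse). Oral treatment, six mice per group, at 16, 27, 40, 51, 64 and 75 h postinfection; vehicle controls. Lungs harvested one day after last dose, homogenized, plated; log10 CFU/lung. Deaths assigned 9 log10 CFU/lung; Kruskal-Wallis with Dunn's test versus control.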

[16] = AUC in CD1 mouse at 5 mg/kg, iv by liquid chromatography/mass spectroscopy; assay type: ADME, organism-based; parameters: dose 5 mg/kg, route intravenous; settings: plasma
Outline: (§6)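 CD1 mice given 20 mg/kg p.o. or 5 mg/kg i.v.; blood sampled from three mice per time point, first at 0.083 h (i.v.) or 0.25 h (p.o.), last at 24 h. Plasma separated by centrifugation (10,000 rpm, 10 min, 4°C), stored at −80°C, assayed by LC/MS. Mean concentration-time course used for parameters; F from ratio of dose-normalized AUCs; C0 extrapolated from i.v. curve.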

Streptococcus pneumoniae [17] = assay: Antimicrobial activity against Streptococcus pneumoniae ATCC 6303 infected in BALB/c mouse pneumonia model assessed as reduction in lung bacterial load at 80 mg/kg, po administered twice daily 3 days starting 16 hrs post infection; assay type: functional; outline: as §5
Mus musculus [18] = assay: Drug concentration at time zero in CD1 mouse at 5 mg/kg, iv by liquid chromatography/mass spectroscopy; assay type: ADME, organism-based; parameters: dose 5 mg/kg, route intravenous; settings: in vivo; outline: as §6
Streptococcus pneumoniae [19] = assay: Antimicrobial activity against Streptococcus pneumoniae ATCC 6303 infected in BALB/c mouse pneumonia model assessed as complete eradication of bacteria at 40 mg/kg, po administered twice daily 3 days starting 16 hrs post infection; assay type: functional, organism-based; parameters: dose 40 mg/kg; outline: as §5
Streptococcus pneumoniae [20] = assay: Antimicrobial activity against Streptococcus pneumoniae ATCC 6303 infected in po dosed BALB/c mouse pneumonia model assessed as complete eradication of bacteria administered twice daily 3 days starting 16 hrs post infection; assay type: functional; outline: as §5
Streptococcus pneumoniae [21] = assay: Antimicrobial activity against multiple drug resistant Streptococcus pneumoniae ATCC 700677 infected in sc dosed BALB/c mouse administered twice daily for 3 days; assay type: functional; settings: ATCC 700677, sc, 72 h
Outline: (§7)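 Female BALB/c mice (19–23 g) infected intraperitoneally with ATCC 700677 from a 5-h Todd-Hewitt–30% horse serum log culture, suspended in 5% hog mucin, 1.5 × 10^7 to 2 × 10^7 CFU/mouse. Groups of 5–6, typically three dose levels; vehicle controls. Dosed 1, 5, 17, 27, 42, 51 h post-infection. ED50 from day-8 survival by probit analysis, with 95% CI.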

[22] = Tmax in CD1 mouse at 20 mg/kg, po by liquid chromatography/mass spectroscopy; assay type: ADME, organism-based; parameters: dose 20 mg/kg, route oral; settings: in vivo; outline: as §6
Streptococcus pneumoniae [23] = assay: Antimicrobial activity against multiple drug resistant Streptococcus pneumoniae ATCC 700677 infected in po dosed BALB/c mouse administered twice daily for 3 days; assay type: functional; settings: ATCC 700677, po, 72 h; outline: as §7
[24] = Bioavailability in CD1 mouse at 20 mg/kg, po by liquid chromatography/mass spectroscopy; settings: in vivo
[25] = Volume of distribution at steady state in CD1 mouse at 5 mg/kg, iv by liquid chromatography/mass spectroscopy; assay type: ADME, organism-based; parameters: dose 5 mg/kg, route intravenous; settings: in vivo, read-out: Vdss; outline: as §6
[26] = AUC in CD1 mouse at 20 mg/kg, po by liquid chromatography/mass spectroscopy; assay type: ADME, organism-based; parameters: dose 20 mg/kg, route oral; settings: plasma; outline: as §6
Mus musculus [27] = assay: Cmax in CD1 mouse at 20 mg/kg, po by liquid chromatography/mass spectroscopy; assay type: ADME, organism-based; parameters: dose 20 mg/kg, route oral; settings: in vivo; outline: as §6
Staphylococcus aureus [28] = assay: Antimicrobial activity against multiple drug resistant Staphylococcus aureus NB01021 infected in immunocompetent NMRI mouse soft tissue infection model assessed as reduction in thigh bacterial load at 5.6 mg/kg, po administered thrice a day for 2 days; assay type: functional; outline: as §4
Streptococcus pneumoniae [29] = assay: Antimicrobial activity against Streptococcus pneumoniae ATCC 6303 infected in BALB/c mouse pneumonia model assessed as reduction in lung bacterial load at 20 mg/kg, po administered twice daily 3 days starting 16 hrs post infection; assay type: functional; outline: as §5
Staphylococcus aureus [30] = assay: Antimicrobial activity against multiple drug resistant Staphylococcus aureus NB01021 infected in immunocompetent NMRI mouse soft tissue infection model assessed as reduction in thigh bacterial load at 16.7 mg/kg, po administered thrice a day for 2 days; assay type: functional; outline: as §4
[31] = Clearance in CD1 mouse at 5 mg/kg, iv by liquid chromatography/mass spectroscopy; assay type: ADME, organism-based; parameters: dose 5 mg/kg, route intravenous; settings: in vivo; outline: as §6

## CC(=O)NC[C@H]1CN(c2ccc(N3CCOCC3)c(F)c2)C(=O)O1 [LINEZOLID]
Staphylococcus aureus [1]
  ED50: 10.3 mg/kg
Staphylococcus aureus [2]
  MIC: 1 µg/mL (≈ 2.96 µM)
Streptococcus pneumoniae [3]
  ED50: 5.6 mg/kg
Streptococcus pneumoniae [4]
  MIC: 0.25 µg/mL (≈ 0.741 µM)
Staphylococcus aureus [5]
  MIC: 1 µg/mL (≈ 2.96 µM)
Staphylococcus aureus [6]
  ED50: 7.4 mg/kg
Staphylococcus aureus [7]
  ED50: 2 mg/kg
Staphylococcus aureus [8]
  MIC: 1 µg/mL (≈ 2.96 µM)
Staphylococcus aureus [9]
  ED50: 7 mg/kg

## CN[C@H](CC(C)C)C(=O)N[C@H]1C(=O)N[C@@H](CC(N)=O)C(=O)N[C@H]2C(=O)N[C@H]3C(=O)N[C@H](C(=O)N[C@H](C(=O)O)c4cc(O)cc(O)c4-c4cc3ccc4O)[C@H](O)c3ccc(c(Cl)c3)Oc3cc2cc(c3O[C@@H]2O[C@H](CO)[C@@H](O)[C@H](O)[C@H]2O[C@H]2C[C@](C)(N)[C@H](O)[C@H](C)O2)Oc2ccc(cc2Cl)[C@H]1O [VANCOMYCIN]
Staphylococcus aureus [10]
  ED50: 2.5 mg/kg
Streptococcus pneumoniae [4]
  MIC: ≤ 0.125 µg/mL
Staphylococcus aureus [6]
  ED50: 1.5 mg/kg
Staphylococcus aureus [11]
  ED50: 2.8 mg/kg
Streptococcus pneumoniae [12]
  MIC: 0.5 µg/mL (≈ 0.345 µM)
Streptococcus pneumoniae [13]
  MIC: 0.5 µg/mL (≈ 0.345 µM)

## CCCC[C@H](CN(O)C=O)C(=O)N1CCC[C@H]1C(=O)Nc1ccc(F)c[n+]1[O-]
Staphylococcus aureus [14]
  log10cfu: 3.6
Staphylococcus aureus [10]
  ED50: 0.7 mg/kg
Streptococcus pneumoniae [15]
  log10cfu: <2
Staphylococcus aureus [1]
  ED50: 13.2 mg/kg
Staphylococcus aureus [2]
  MIC: 2 µg/mL (≈ 5.05 µM)
Streptococcus pneumoniae [3]
  ED50: 6.4 mg/kg
[16]
  AUC: 2690 ng·h/mL
Streptococcus pneumoniae [17]
  log10cfu: 2.3
Mus musculus [18]
  Drug uptake: 5361 ng/mL
Streptococcus pneumoniae [4]
  MIC: 0.5 µg/mL (≈ 1.26 µM)
Streptococcus pneumoniae [19]
  Activity: Active
Streptococcus pneumoniae [20]
  ED50: 23.3 mg/kg
Streptococcus pneumoniae [21]
  ED50: 4.8 mg/kg
Staphylococcus aureus [5]
  MIC: 0.125 µg/mL (≈ 0.315 µM)
[22]
  Tmax: 30 min
Staphylococcus aureus [6]
  ED50: 1.1 mg/kg
Streptococcus pneumoniae [23]
  ED50: 36.6 mg/kg
Staphylococcus aureus [7]
  ED50: 5.9 mg/kg
Staphylococcus aureus [8]
  MIC: 4 µg/mL (≈ 10.1 µM)
Staphylococcus aureus [9]
  ED50: 2.3 mg/kg
[24]
  bioavailability: 53%
[25]
  Vd: 3.12 L/kg
Streptococcus pneumoniae [12]
  MIC: 2 µg/mL (≈ 5.05 µM)
[26]
  AUC: 5700 ng·h/mL
Mus musculus [27]
  Cmax: 4250 ng/mL
Staphylococcus aureus [28]
  log10cfu: 6.3
Streptococcus pneumoniae [29]
  log10cfu: 5.1
Streptococcus pneumoniae [13]
  MIC: 0.125 µg/mL (≈ 0.315 µM)
Staphylococcus aureus [30]
  log10cfu: 5.6
[31]
  clearance: 30.8 mL/min/kg

## CC1(C)S[C@@H]2[C@H](NC(=O)[C@H](N)c3ccc(O)cc3)C(=O)N2[C@H]1C(=O)O [AMOXICILLIN]
Staphylococcus aureus [2]
  MIC: 128 µg/mL (≈ 350 µM)
Streptococcus pneumoniae [4]
  MIC: 4 µg/mL (≈ 10.9 µM)
Staphylococcus aureus [5]
  MIC: 0.5 µg/mL (≈ 1.37 µM)
Staphylococcus aureus [7]
  ED50: > 50 mg/kg
Staphylococcus aureus [8]
  MIC: 1 µg/mL (≈ 2.74 µM)
Streptococcus pneumoniae [12]
  MIC: 0.03 µg/mL (≈ 0.0821 µM)
Streptococcus pneumoniae [13]
  MIC: 0.03 µg/mL (≈ 0.0821 µM)
